Measured values as given in PubChem BioAssay AID624340 (The Scripps Research Institute Molecular Screening Center, 2012).
Several values for one entry are separate records, joined by “and”; a condition that tells them apart may be missing. Identical values can stand only once. Activity calls are given as the source filed them.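 How the source made its calls: active means IC50 at or below 10 µM; inactive means IC50 above 10 µM.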

Molecular target: Insulin-degrading enzyme (Homo sapiens) (UniProt P14735)
Experiment: fluorescence artefact check, IDE FRET1 cleavage – biochemical, FRET1 substrate, round 2, artefact control for IDE inhibitor project, late-stage follow-up (AID 624340)
Details: recombinant WT IDE
Summary of the method: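 Assay system: Recombinant WT IDE | Input: 1 nM IDE final | Detection: Fluorescence at 335/385 nm | Times: Kinetic read every 2 min over 2 h, 22 °C | Repeats: Triplicate per concentration | Measure: IC50 from sigmoidal fit of initial-rate percent activity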

Sequence of Insulin-degrading enzyme (Homo sapiens) (P14735 whole entry, looked up): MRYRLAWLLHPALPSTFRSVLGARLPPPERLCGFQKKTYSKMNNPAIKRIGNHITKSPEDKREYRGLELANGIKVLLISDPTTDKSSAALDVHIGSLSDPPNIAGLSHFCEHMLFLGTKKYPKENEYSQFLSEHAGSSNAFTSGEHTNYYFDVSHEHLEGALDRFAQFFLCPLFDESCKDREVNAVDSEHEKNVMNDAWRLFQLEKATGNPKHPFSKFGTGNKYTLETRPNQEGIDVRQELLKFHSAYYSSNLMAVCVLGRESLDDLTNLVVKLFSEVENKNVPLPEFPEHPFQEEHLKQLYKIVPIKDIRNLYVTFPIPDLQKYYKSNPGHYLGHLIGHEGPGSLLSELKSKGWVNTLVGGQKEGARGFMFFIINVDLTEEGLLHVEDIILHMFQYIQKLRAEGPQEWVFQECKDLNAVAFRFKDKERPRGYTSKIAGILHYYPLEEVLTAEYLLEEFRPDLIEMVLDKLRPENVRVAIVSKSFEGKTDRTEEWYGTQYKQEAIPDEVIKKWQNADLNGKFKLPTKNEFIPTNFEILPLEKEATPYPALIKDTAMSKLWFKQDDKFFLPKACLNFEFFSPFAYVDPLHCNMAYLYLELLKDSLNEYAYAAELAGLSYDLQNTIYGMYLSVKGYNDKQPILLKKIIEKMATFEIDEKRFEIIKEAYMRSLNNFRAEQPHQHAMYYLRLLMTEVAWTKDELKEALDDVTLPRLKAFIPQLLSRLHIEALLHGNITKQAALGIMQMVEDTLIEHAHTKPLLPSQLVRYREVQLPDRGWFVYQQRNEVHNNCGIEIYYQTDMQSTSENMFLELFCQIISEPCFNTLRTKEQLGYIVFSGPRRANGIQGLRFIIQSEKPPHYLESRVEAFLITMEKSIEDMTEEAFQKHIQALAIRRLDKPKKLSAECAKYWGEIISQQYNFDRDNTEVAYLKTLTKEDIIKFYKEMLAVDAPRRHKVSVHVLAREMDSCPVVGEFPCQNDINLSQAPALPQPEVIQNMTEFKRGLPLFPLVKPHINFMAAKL

| SMILES | IC50 |
| --- | --- |
| c1ccc(-c2nnc(SCc3nc4ccccc4[nH]3)n2Cc2ccco2)nc1 | > 100 µM (inactive) |
| COc1cccc(C(=O)N2CCN(C(=O)C3COc4ccccc4O3)CC2)c1 (stereo not given) | inactive |
| O=C(c1ccc(Oc2ccc(F)cc2)cc1)N1CCN(C(=O)C2COc3ccccc3O2)CC1 (stereo not given) | > 100 µM (inactive) |
| c1coc(Cn2c(SCc3nc4ccccc4[nH]3)nnc2-c2cnccn2)c1 | > 100 µM (inactive) |
| O=C(c1ccc(OCC2CCCO2)cc1)N1CCN(C(=O)C2COc3ccccc3O2)CC1 (stereo not given) | > 100 µM (inactive) |
| c1ccc(-c2nnc(SCc3nc4ccccc4[nH]3)n2Cc2ccco2)cc1 | > 100 µM (inactive) |
| CC(=O)Nc1ccccc1C(=O)N1CCN(C(=O)C2COc3ccccc3O2)CC1 (stereo not given) | inactive |
| c1coc(Cn2c(SCc3nc4ccccc4[nH]3)nnc2-c2ccco2)c1 | > 100 µM (inactive) |
| Clc1ccc(COCc2nnc(SCc3nc4ccccc4[nH]3)n2Cc2ccco2)cc1 | > 100 µM (inactive) |
| COc1cc(C(=O)N2CCN(C(=O)C3COc4ccccc4O3)CC2)cc(Cl)c1OC (stereo not given) | > 100 µM (inactive) |
| O=C(c1ccc(Oc2ccccc2)cc1)N1CCN(C(=O)C2COc3ccccc3O2)CC1 (stereo not given) | > 100 µM (inactive) |
| Cc1ccc(-c2nnc(SCc3nc4ccccc4[nH]3)n2Cc2ccco2)cc1 | > 100 µM (inactive) |
| Cc1ccc(COCc2nnc(SCc3nc4ccccc4[nH]3)n2Cc2ccco2)cc1 | > 100 µM (inactive) |
| Cc1nc(COc2ccc(C(=O)N3CCN(C(=O)C4COc5ccccc5O4)CC3)cc2)cs1 (stereo not given) | > 100 µM (inactive) |
| c1coc(Cn2c(SCc3nc4ccccc4[nH]3)nnc2-c2cccs2)c1 | > 100 µM (inactive) |
| O=C(c1ccc2nc(C(F)(F)F)[nH]c2c1)N1CCN(C(=O)C2COc3ccccc3O2)CC1 (stereo not given) | inactive |

Other lines, results leading:

| IC50 | SMILES |
| --- | --- |
| > 100 µM (inactive) | COc1ccc(C(=O)N2CCN(C(=O)COc3ccc(C)cc3)CC2)cc1OC |
| > 100 µM (inactive) | COc1ccc(OCC(=O)N2CCN(C(=O)c3ccc(OC)c(OC)c3)CC2)cc1 |
| > 100 µM (inactive) | COc1ccc(C(=O)N2CCN(C(=O)COc3ccccc3)CC2)cc1OC |
| > 100 µM (inactive) | CCOc1ccc(C(=O)N2CCN(C(=O)C3COc4ccccc4O3)CC2)cc1 (stereo not given) |
| > 100 µM (inactive) | COc1ccc(C(=O)N2CCN(C(=O)C(c3ccccc3)c3ccccc3)CC2)cc1OC |
| 5.89 µM and > 100 µM (inactive) | COc1ccc(C(=O)N2CCN(C(=O)C3COc4ccccc4O3)CC2)cc1 (stereo not given) |
| > 100 µM (inactive) | COc1ccc(C(=O)N2CCN(C(=O)COc3ccc(Cl)cc3)CC2)cc1OC |
| > 100 µM (inactive) | COc1ccc(C(=O)N2CCN(C(=O)CCc3c[nH]c4ccccc34)CC2)cc1OC |
| > 100 µM (inactive) | COc1ccc(C(=O)N2CCN(C(=O)C3CC(=O)N(c4ccccc4)C3)CC2)cc1OC (stereo not given) |
